Measurements taken from ChEMBL document CHEMBL1671716, “Antimicrobial susceptibility patterns for recent clinical isolates of anaerobic bacteria in South Korea” (2010).

Assays:
Prevotella buccae [1] = assay: Antimicrobial activity against Prevotella buccae assessed as percent resistant isolates after 48 hrs by agar dilution method in presence of 4 ug/ml beta-lactamase inhibitor Tazobactam; format: functional, Segatella buccae
Method in brief: (§1)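 CLSI agar dilution on recent Korean clinical anaerobe isolates. Inoculum 10^5 CFU per spot by replicator. Plates incubated in an anaerobic chamber at 37°C for 48 h. For piperacillin plus tazobactam, tazobactam was held constant at 4 μg/ml. Resistance and susceptibility rates derived from MICs.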

Prevotella buccae [2] = assay: Antimicrobial activity against Prevotella buccae assessed as percent susceptible isolates after 48 hrs by agar dilution method in presence of 4 ug/ml beta-lactamase inhibitor Tazobactam; format: functional, Segatella buccae
Method in brief: (§2)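 CLSI agar dilution (M11-A7); inoculum 10^5 CFU applied by replicator; plates incubated anaerobically 48 h at 37°C. For piperacillin-tazobactam, tazobactam held constant at 4 μg/ml.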

Clostridioides difficile [3] = assay: Antimicrobial activity against Clostridium difficile assessed as percent susceptible isolates after 48 hrs by agar dilution method in presence of 4 ug/ml beta-lactamase inhibitor Tazobactam; format: functional; method in brief: as §2
Clostridioides difficile [4] = assay: Antimicrobial activity against Clostridium difficile assessed as percent resistant isolates after 48 hrs by agar dilution method in presence of 4 ug/ml beta-lactamase inhibitor Tazobactam; format: functional; method in brief: as §1
Prevotella buccae [5] = assay: Antimicrobial activity against Prevotella buccae after 48 hrs by agar dilution method in presence of 4 ug/ml beta-lactamase inhibitor Tazobactam; format: functional; details: Segatella buccae; method in brief: as §2
Eggerthella lenta = assay: Antimicrobial activity against Eubacterium lentum after 48 hrs by agar dilution method in presence of 4 ug/ml beta-lactamase inhibitor Tazobactam; format: functional; method in brief: as §2
Bacteroides caccae [6] = assay: Antimicrobial activity against Bacteroides caccae assessed as percent resistant isolates after 48 hrs by agar dilution method in presence of 4 ug/ml beta-lactamase inhibitor Tazobactam; format: functional; method in brief: as §1
Hoylesella oralis = assay: Antimicrobial activity against Prevotella oralis assessed as percent resistant isolates after 48 hrs by agar dilution method in presence of 4 ug/ml beta-lactamase inhibitor Tazobactam; format: functional; method in brief: as §1
Eubacterium sp. = assay: Antimicrobial activity against Eubacterium sp. assessed as percent resistant isolates after 48 hrs by agar dilution method in presence of 4 ug/ml beta-lactamase inhibitor Tazobactam; format: functional; method in brief: as §1
Parvimonas micra = assay: Antimicrobial activity against Peptostreptococcus micros after 48 hrs by agar dilution method in presence of 4 ug/ml beta-lactamase inhibitor Tazobactam; format: functional; method in brief: as §2
[7] = system: Bifidobacterium adolescentis; assay: Antimicrobial activity against Bifidobacterium adolescentis after 48 hrs by agar dilution method in presence of 4 ug/ml beta-lactamase inhibitor Tazobactam; format: functional
Method in brief: (§3)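 MICs by CLSI agar dilution for piperacillin combined with tazobactam, with tazobactam held constant at 4 μg/ml. Clinical anaerobe isolates inoculated at 10^5 CFU by Steers replicator. Plates kept in an anaerobic chamber at 37°C for 48 h.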

Fusobacterium nucleatum = assay: Antimicrobial activity against Fusobacterium nucleatum after 48 hrs by agar dilution method in presence of 4 ug/ml beta-lactamase inhibitor Tazobactam; format: functional; method in brief: as §2
Anaerococcus prevotii [8] = assay: Antimicrobial activity against Anaerococcus prevotii assessed as percent resistant isolates after 48 hrs by agar dilution method in presence of 4 ug/ml beta-lactamase inhibitor Tazobactam; format: functional; method in brief: as §1
Anaerococcus prevotii [9] = assay: Antimicrobial activity against Anaerococcus prevotii assessed as percent susceptible isolates after 48 hrs by agar dilution method in presence of 4 ug/ml beta-lactamase inhibitor Tazobactam; format: functional
Prevotella intermedia = assay: Antimicrobial activity against Prevotella intermedia assessed as percent resistant isolates after 48 hrs by agar dilution method in presence of 4 ug/ml beta-lactamase inhibitor Tazobactam; format: functional; method in brief: as §1
Schaalia odontolytica = assay: Antimicrobial activity against Actinomyces odontolyticus assessed as percent susceptible isolates after 48 hrs by agar dilution method in presence of 4 ug/ml beta-lactamase inhibitor Tazobactam; format: functional; details: pooled result: one value given for 8 cell lines, strains, targets or settings
[10] = system: Peptoniphilus asaccharolyticus; assay: Antimicrobial activity against Peptoniphilus asaccharolyticus assessed as percent susceptible isolates after 48 hrs by agar dilution method in presence of 4 ug/ml beta-lactamase inhibitor Tazobactam; format: functional; method in brief: as §2
[11] = system: Bifidobacterium adolescentis; assay: Antimicrobial activity against Bifidobacterium adolescentis assessed as percent resistant isolates after 48 hrs by agar dilution method in presence of 4 ug/ml beta-lactamase inhibitor Tazobactam; format: functional; method in brief: as §1
Finegoldia magna = assay: Antimicrobial activity against Finegoldia magna assessed as percent susceptible isolates after 48 hrs by agar dilution method in presence of 4 ug/ml beta-lactamase inhibitor Tazobactam; format: functional; method in brief: as §2
[12] = system: Peptostreptococcus anaerobius; assay: Antimicrobial activity against Peptostreptococcus anaerobius after 48 hrs by agar dilution method in presence of 4 ug/ml beta-lactamase inhibitor Tazobactam; format: functional; method in brief: as §2
Bacteroides caccae [13] = assay: Antimicrobial activity against Bacteroides caccae after 48 hrs by agar dilution method in presence of 4 ug/ml beta-lactamase inhibitor Tazobactam; format: functional; method in brief: as §3
[14] = system: Porphyromonas asaccharolytica; assay: Antimicrobial activity against Porphyromonas asaccharolytica after 48 hrs by agar dilution method in presence of 4 ug/ml beta-lactamase inhibitor Tazobactam; format: functional; method in brief: as §2
Actinomyces naeslundii = assay: Antimicrobial activity against Actinomyces naeslundii assessed as percent resistant isolates after 48 hrs by agar dilution method in presence of 4 ug/ml beta-lactamase inhibitor Tazobactam; format: functional; method in brief: as §1
[15] = system: Parabacteroides distasonis; assay: Antimicrobial activity against Bacteroides distasonis after 48 hrs by agar dilution method in presence of 4 ug/ml beta-lactamase inhibitor Tazobactam; format: functional; method in brief: as §3

For `CCN1CCN(C(=O)N[C@@H](C(=O)N[C@@H]2C(=O)N3[C@@H]2SC(C)(C)[C@@H]3C(=O)O)c2ccccc2)C(=O)C1=O` [PIPERACILLIN], which Activity (Prevotella buccae [1]) is on record?
Its Activity is 0%.

What about the Activity (Prevotella buccae [2]) of the same molecule?
Its Activity is 100%.

And the Activity (Clostridioides difficile [3])?
The Activity was 100%.

What about the Activity (Clostridioides difficile [4]) of the same molecule?
Its Activity is 0%.

What about the MIC50 (Prevotella buccae [5]) of the same molecule?
The MIC50 was at most 0.03 µg/mL.

What about the MIC90 (Prevotella buccae [5]) of the same molecule?
Its MIC90 is 4 µg/mL.

And the MIC50 (Eggerthella lenta)?
The MIC50 was 0.5 µg/mL.

What about the MIC90 (Eggerthella lenta) of the same molecule?
The MIC90 was 8 µg/mL.

And the Activity (Bacteroides caccae [6])?
Its Activity is 7%.

What about the Activity (Hoylesella oralis) of the same molecule?
Its Activity is 0%.

What about the Activity (Eubacterium sp.) of the same molecule?
Its Activity is 0%.

And the MIC50 (Parvimonas micra)?
Its MIC50 is 0.25 µg/mL.

What about the MIC90 (Parvimonas micra) of the same molecule?
The MIC90 was 16 µg/mL.

And the MIC50 [7]?
The MIC50 was 0.5 µg/mL.

And the MIC90 [7]?
The MIC90 was 8 µg/mL.

What about the MIC (Fusobacterium nucleatum) of the same molecule?
Its MIC is 0.03 µg/mL.

What about the Activity (Anaerococcus prevotii [8]) of the same molecule?
The Activity was 0%.

And the Activity (Anaerococcus prevotii [9])?
The Activity was 100%.

And the Activity (Prevotella intermedia)?
Its Activity is 0%.

What about the Activity (Schaalia odontolytica) of the same molecule?
The Activity was 92%.

And the Activity [10]?
Its Activity is 100%.

And the Activity [11]?
The Activity was 0%.

What about the Activity (Finegoldia magna) of the same molecule?
The Activity was 100%.

And the MIC50 [12]?
The MIC50 was 0.25 µg/mL.

What about the MIC90 [12] of the same molecule?
The MIC90 was 16 µg/mL.

And the MIC50 (Bacteroides caccae [13])?
The MIC50 was 8 µg/mL.

What about the MIC90 (Bacteroides caccae [13]) of the same molecule?
Its MIC90 is 64 µg/mL.

And the MIC [14]?
The MIC was 0.03 µg/mL.

What about the Activity (Actinomyces naeslundii) of the same molecule?
Its Activity is 0%.

What about the MIC50 [15] of the same molecule?
Its MIC50 is 8 µg/mL.

What about the MIC90 [15] of the same molecule?
The MIC90 was 64 µg/mL.
